# According to ChEMBL document CHEMBL1641445, “Synthesis, antiprotozoal, antimicrobial, β-hematin inhibition, cytotoxicity and methemoglobin (MetHb) formation activities of bis(8-aminoquinolines)” (Bioorg Med Chem, 2011):
# Activity calls are given as the source filed them. No cut-off for these calls is given here.
# Experiments:
# Plasmodium falciparum [1] = test: Antimalarial activity against chloroquine-resistant Plasmodium falciparum W2 by LDH assay; type: functional, organism-based
# Summary of the method: (§1)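 Antiplasmodial activity was measured in vitro against P. falciparum blood-stage cultures. Read-out was parasite lactate dehydrogenase (LDH) activity, with IC50 values expressed in µg/mL. The same protocol was used for the D6 and W2 strains.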
# Leishmania donovani = test: Antileishmanial activity against promastigotes of Leishmania donovani by alamar blue assay; type: functional, organism-based
# [2] = Inhibition of beta-hematin formation; type: functional
# [3] = Hematotoxicity against RBC assessed as formation of methemoglobin at 20 ug/ml relative to control; type: cell-based; conditions: erythrocyte
# Summary of the method: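 Metabolism-linked methemoglobin toxicity in vitro. Percent MetHb formation was determined at 20 µg/mL of compound relative to vehicle control.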
# Vero = test: Cytotoxicity against african green monkey Vero cells up to 10 ug/ml by neutral red assay; type: cell-based; conditions: chlorocebus sabaeus
# Summary of the method: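 Vero (monkey kidney) cells were exposed up to a highest concentration of 10 µg/mL. Viability was read by neutral red uptake.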
# Cryptococcus neoformans = test: Antifungal activity against Cryptococcus neoformans ATCC 90113; type: functional, organism-based
# Plasmodium falciparum [4] = test: Antimalarial activity against chloroquine-sensitive Plasmodium falciparum D6 by LDH assay; type: functional, organism-based; summary of the method: as §1
# [5] = tested on: Mycobacterium intracellulare; test: Antibacterial activity against Mycobacterium intracellular ATCC 23068 at 20 ug/ml by CLSI method; type: functional, organism-based
# Staphylococcus aureus = test: Antibacterial activity against methicillin-resistant Staphylococcus aureus ATCC 43300 by CLSI method; type: functional, organism-based
# Summary of the method: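 Broth dilution method (NCCLS M7-A5). […] MIC is the lowest concentration allowing no detectable growth. MBC is the lowest concentration killing the organism. Highest test concentration was 20 µg/mL.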
# Candida albicans = test: Antifungal activity against Candida albicans ATCC 90028 at 20 ug/ml; type: functional, organism-based
# Plasmodium berghei = test: Antimalarial activity against Plasmodium berghei infected in mouse assessed as complete elimination of malaria parasites from animals at 100 mg/kg, po qd for 4 days measured up to 60 days; type: functional, organism-based; parameters: dose 100 mg/kg
# Summary of the method: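 Rodent P. berghei (sensitive strain) blood-schizontocidal model, 6 mice per group. Compounds were given orally once daily for 4 days at 10, 25, 50 or 100 mg/kg/day. Cure meant complete parasite elimination with survival to day D+60.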
# Aspergillus fumigatus = test: Antifungal activity against Aspergillus fumigatus ATCC 90906 at 20 ug/ml; type: functional, organism-based
# Nakaseomyces glabratus = test: Antifungal activity against Candida glabrata at 20 ug/ml; type: functional, organism-based
# Pichia kudriavzevii = test: Antifungal activity against Candida krusei at 20 ug/ml; type: functional, organism-based
# [6] = tested on: Mycobacterium intracellulare; test: Antibacterial activity against Mycobacterium intracellular ATCC 23068 by CLSI method; type: functional, organism-based
# [7] = Plasmodium falciparum, W2, read-out: IC50
# [8] = Leishmania donovani, read-out: IC50
# [9] = Plasmodium falciparum, D6, read-out: IC50
Structure (SMILES),IC50 (Plasmodium falciparum [1]; [7]),IC90 (Leishmania donovani; Leishmania donovani),IC50 (Leishmania donovani; [8]),IC50 [2],Methemoglobin formation [3],Activity (Vero),IC50 (Plasmodium falciparum [4]; [9]),IC90 (Leishmania donovani),other results
"COc1cc(NC(C)CCCNC(=O)NC(CCCNC(=N)N)C(=O)NCCCC(C)Nc2cc(OC)cc3cccnc23)c2ncccc2c1.Cl (single isomer, unassigned; 39)",1.5 mg/L,36 mg/L,19 mg/L,88 µM,5.5%,Non-toxic,2.4 mg/L,–,IC50 (Cryptococcus neoformans): 15 mg/L; MFC (Cryptococcus neoformans): 20 mg/L; MIC (Cryptococcus neoformans): 20 mg/L; IC50 [5]: Not Active; IC50 (Staphylococcus aureus): 15 mg/L; MBC (Staphylococcus aureus): 20 mg/L; IC50 (Candida albicans): Not Active
COc1cc(NC(C)CCCNCC(=O)NCCCC(C)Nc2cc(OC)cc3cccnc23)c2ncccc2c1.Cl.Cl (centres undefined),–,–,20 mg/L,> 1000 µM,20.3%,Non-toxic,–,inactive,IC50 (Plasmodium falciparum [1]): Not Active; IC50 (Plasmodium falciparum [4]): Not Active
COc1cc(NC(C)CCCNC(=O)NC(=O)NCCCC(C)Nc2cc(OC)cc3cccnc23)c2ncccc2c1.Cl.Cl (centres undefined),3.4 mg/L,–,–,155 µM,2.25%,Non-toxic,4.76 mg/L,inactive,IC50 (Leishmania donovani): Not Active; Activity (Plasmodium berghei): inactive
COc1cc(NC(C)CCCNC(=O)c2ccncc2C(=O)NCCCC(C)Nc2cc(OC)cc3ccc(C(C)(C)C)nc23)c2nc(C(C)(C)C)ccc2c1.Cl (centres undefined),0.87 mg/L,31 mg/L,16 mg/L,70 µM,1.2%,Non-toxic,1.5 mg/L,–,IC50 [5]: Not Active; MBC [5]: inactive; MIC [5]: inactive; IC50 (Staphylococcus aureus): 15 mg/L; MBC (Staphylococcus aureus): 20 mg/L; MIC (Staphylococcus aureus): 20 mg/L
COc1cc(NC(C)CCCNC(=O)c2ccncc2C(=O)NCCCC(C)Nc2cc(OC)cc3cccnc23)c2ncccc2c1.Cl (centres undefined),1.7 mg/L,–,–,108 µM,3.55%,Non-toxic,3 mg/L,inactive,IC50 (Leishmania donovani): Not Active
COc1cc(NC(C)CCCNC(=O)NCCCC(C)Nc2cc(OC)cc3cccnc23)c2ncccc2c1.Cl.Cl (centres undefined),4.76 mg/L,–,–,> 1000 µM,9.8%,Non-toxic,4.76 mg/L,inactive,IC50 (Leishmania donovani): Not Active; Activity (Plasmodium berghei): inactive
N=C(N)c1ccc(OCCCCCOc2ccc(C(=N)N)cc2)cc1 [PENTAMIDINE],–,3.8 mg/L,–,–,–,–,–,–,–
COc1cc(NC(C)CCCNC(=O)c2cccc(C(=O)NCCCC(C)Nc3cc(OC)cc4ccc(C(C)(C)C)nc34)n2)c2nc(C(C)(C)C)ccc2c1.Cl (centres undefined),4.5 mg/L,–,–,> 1000 µM,0.25%,Non-toxic,–,inactive,IC50 (Leishmania donovani): Not Active; IC50 (Plasmodium falciparum [4]): Not Active
COc1cc(NC(C)CCCNC(=O)c2cncc(C(=O)NCCCC(C)Nc3cc(OC)cc4cccnc34)c2)c2ncccc2c1.Cl (centres undefined),3 mg/L,–,18 mg/L,110 µM,5.5%,Non-toxic,3.3 mg/L,inactive,–
COc1cc(NC(C)CCCNC(=O)C(=O)NCCCC(C)Nc2cc(OC)cc3cccnc23)c2ncccc2c1.Cl.Cl (centres undefined),–,> 40 mg/L,15 mg/L,> 1000 µM,6.45%,Non-toxic,–,–,IC50 (Plasmodium falciparum [1]): Not Active; IC50 (Plasmodium falciparum [4]): Not Active
"COc1cc(NC(C)CCCNC(=O)NC(CCCN)C(=O)NCCCC(C)Nc2cc(OC)cc3cccnc23)c2ncccc2c1.Cl (single isomer, unassigned; 40)",2.8 mg/L,39 mg/L,18 mg/L,154 µM,6.1%,Non-toxic,4.2 mg/L,–,IC50 (Cryptococcus neoformans): 7 mg/L; IC50 [5]: Not Active; IC50 (Staphylococcus aureus): 10 mg/L; MIC (Staphylococcus aureus): 20 mg/L; IC50 (Candida albicans): Not Active
COc1cc(NC(C)CCCNSC(=O)NCCCC(C)Nc2cc(OC)cc3cccnc23)c2ncccc2c1.Cl.Cl (centres undefined),4.76 mg/L,38 mg/L,20 mg/L,153 µM,10.9%,Non-toxic,–,–,IC50 (Plasmodium falciparum [4]): Not Active
COc1cc(NC(C)CCCNC(=O)c2cncc(C(=O)NCCCC(C)Nc3cc(OC)cc4ccc(C(C)(C)C)nc34)c2)c2nc(C(C)(C)C)ccc2c1.Cl (centres undefined),–,–,19 mg/L,120 µM,0.55%,Non-toxic,–,inactive,–
"COc1cc(NC(C)CCCNC(=O)NC(CCCNC(=N)N)C(=O)NCCCC(C)Nc2cc(OC)cc3cccnc23)c2ncccc2c1 (single isomer, unassigned; 39)",–,–,–,–,–,–,–,–,Activity (Aspergillus fumigatus): inactive; Activity (Nakaseomyces glabratus): inactive; MBC [5]: inactive; MIC [5]: inactive; Activity (Pichia kudriavzevii): inactive; MFC (Candida albicans): inactive; MIC (Candida albicans): inactive
"COc1cc(NC(C)CCCNC(=O)NC(CCCN)C(=O)NCCCC(C)Nc2cc(OC)cc3cccnc23)c2ncccc2c1.Cl (single isomer, unassigned; 37)",2 mg/L,40 mg/L,14 mg/L,88 µM,7.9%,Non-toxic,2.8 mg/L,–,IC50 (Cryptococcus neoformans): 15 mg/L; MFC (Cryptococcus neoformans): 20 mg/L; MIC (Cryptococcus neoformans): 20 mg/L; IC50 (Candida albicans): Not Active
COc1cc(NC(C)CCCN)c2nc(C(C)(C)C)ccc2c1 (centres undefined),–,–,–,2.9 µM,–,–,–,–,–
COc1cc(NC(C)CCCNC(=S)NCCCC(C)Nc2cc(OC)cc3ccc(C(C)(C)C)nc23)c2nc(C(C)(C)C)ccc2c1.Cl.Cl (centres undefined),2.3 mg/L,31 mg/L,9 mg/L,> 1000 µM,0.75%,Non-toxic,3 mg/L,–,–
COc1cc(NC(C)CCCNC(=O)NCCCC(C)Nc2cc(OC)cc3ccc(C(C)(C)C)nc23)c2nc(C(C)(C)C)ccc2c1.Cl.Cl (centres undefined),–,–,–,> 1000 µM,1%,Non-toxic,3 mg/L,inactive,IC50 (Leishmania donovani): Not Active; Activity (Plasmodium berghei): inactive
C[C@@H]1CC[C@H]2[C@@H](C)C(=O)O[C@@H]3O[C@@]4(C)CC[C@@H]1[C@]32OO4 [ARTEMISININ],–,–,–,–,–,–,0.015 mg/L,–,–
"COc1cc(NC(C)CCCNC(=O)NC(CCCNC(=N)N)C(=O)NCCCC(C)Nc2cc(OC)cc3cccnc23)c2ncccc2c1.Cl (single isomer, unassigned; 36)",–,7.2 mg/L,–,90 µM,3.1%,Non-toxic,–,–,IC50 (Cryptococcus neoformans): 6.5 mg/L; MFC (Cryptococcus neoformans): 10 mg/L; MIC (Cryptococcus neoformans): 10 mg/L; IC50 [6]: 15 mg/L; MBC [6]: 20 mg/L; MIC [6]: 20 mg/L; IC50 (Staphylococcus aureus): 15 mg/L; MIC (Staphylococcus aureus): 20 mg/L; IC50 (Candida albicans): Not Active
COc1cc(NC(C)CCCNC(=O)NC(=O)NCCCC(C)Nc2cc(OC)cc3ccc(C(C)(C)C)nc23)c2nc(C(C)(C)C)ccc2c1.Cl.Cl (centres undefined),–,> 40 mg/L,25 mg/L,> 1000 µM,8.8%,Non-toxic,–,–,IC50 (Plasmodium falciparum [1]): Not Active; IC50 (Plasmodium falciparum [4]): Not Active
C[C@@H]1[C@H](O)[C@@H](C)/C=C/C=C/C=C/C=C/C=C/C=C/C=C/[C@H](O[C@@H]2O[C@H](C)[C@@H](O)[C@H](N)[C@@H]2O)C[C@@H]2O[C@](O)(C[C@@H](O)C[C@@H](O)[C@H](O)CC[C@@H](O)C[C@@H](O)CC(=O)O[C@H]1C)C[C@H](O)[C@H]2C(=O)O [AMPHOTERICIN B],–,0.35 mg/L,–,–,–,–,–,–,–
"COc1cc(NC(C)CCCNC(=O)NC(CCCCN)C(=O)NCCCC(C)Nc2cc(OC)cc3cccnc23)c2ncccc2c1.Cl (single isomer, unassigned)",2.7 mg/L,> 40 mg/L,18 mg/L,80 µM,3.75%,Non-toxic,2.7 mg/L,–,–
COc1cc(NC(C)CCCNC(=O)c2cccc(C(=O)NCCCC(C)Nc3cc(OC)cc4cccnc34)n2)c2ncccc2c1.Cl (centres undefined),2.3 mg/L,–,6.5 mg/L,123 µM,5.7%,Non-toxic,–,inactive,–
COc1cc(NC(C)CCCNC(=O)N[C@@H](CCCCN)C(=O)NCCCC(C)Nc2cc(OC)cc3ccc(C(C)(C)C)nc23)c2nc(C(C)(C)C)ccc2c1.Cl (some centres undefined),–,38 mg/L,19 mg/L,> 1000 µM,1.1%,Non-toxic,–,–,IC50 (Plasmodium falciparum [1]): Not Active; IC50 (Plasmodium falciparum [4]): Not Active; IC50 [5]: Not Active; MBC [5]: inactive; MIC [5]: inactive; IC50 (Staphylococcus aureus): 8 mg/L; MBC (Staphylococcus aureus): 20 mg/L; MIC (Staphylococcus aureus): 20 mg/L
